Source: PubChem
The list is not random: actives were taken first. Their share in the collection is about 2.9%.
CRFBP-R2 block – blocks CRF-induced signaling of the CRF-BP/CRF-R2 complex | AID 588475 | inhibition, % at 11.8 µM | 350,000 compounds, 0.59% hits | HEK293 CRF-R2/CRF-BP, CRF-induced calcium fluorescence;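 active means inhibition of the ligand-induced calcium signal above about 50% at the single tested concentration, limit read from the data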
proKLK7 act – activates the human kallikrein-7 zymogen; purified proKLK7, EDANS-DABCYL substrate fluorescence; 100% is mature enzyme control, 0% vehicle; P49862; activation, % at 7 µM; 370,000 compounds, 0.9% hits;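 active means activation above the mean of all tested compounds plus 3 SD, computed per campaign excluding outliers beyond control limits, cut at about 13% in these data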
Target sequence (P49862 whole entry, looked up): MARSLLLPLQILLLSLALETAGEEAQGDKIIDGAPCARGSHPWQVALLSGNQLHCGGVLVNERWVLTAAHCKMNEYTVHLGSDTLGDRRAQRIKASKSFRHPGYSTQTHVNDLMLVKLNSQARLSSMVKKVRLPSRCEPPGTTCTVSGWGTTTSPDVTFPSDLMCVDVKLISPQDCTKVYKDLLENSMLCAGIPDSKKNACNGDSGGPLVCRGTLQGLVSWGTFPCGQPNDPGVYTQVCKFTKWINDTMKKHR
DDE Tn6 FP inh – DD(E)-Tn6 binding inhibition, primary FP screen; 370,000 compounds, 0.21% hits; Fibrin DD(E) TRITC-Tn6 fluorescence polarization displacement; AID 720509; P02675; inhibition, % at 8.3 µM;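 active means inhibition above a per-campaign cutoff: mean of compounds within control limits plus 3 SD, cut at about 15% in these data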;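 further: 0% = median of all compound wells on the plate and 100% = blocking peptide control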
Tn7 DDE FP – inhibitors of Tn7 peptide binding to human fibrin DD(E); P02675; FP displacement of FITC-Tn7 peptide from fibrin DD(E); 0% = median of compound wells per plate; inhibition, % at 8.3 µM; 370,000 compounds, 0.13% hits;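 active means inhibition above the mean of compounds falling within the control limits plus 3 SD of them, cut at about 14% in these data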;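 further: 0% = plate median of compound wells and 100% = 10 µM Aha-Tn7 peptide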
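Test system – human fibrin DD(E) · Times – 10 min preincubation, 3 h with tracer, room temperature · Detection – fluorescence polarization of the labelled Tn7 tracer · Measure – percent inhibition normalized to high-control wells · Benchmarks – high control wells with 10 µM unlabelled Aha-Tn7 peptide (full inhibition) · Repeats – singlicate testing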
CendR NRP1 mod – alters CendR peptide binding to human NRP-1; O14786; FAM-RPARPAR peptide binding to NRP-1, fluorescence polarization; inhibition, % at 25 µM; 360,000 compounds, 0.85% hits;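 active means inhibition or corrected inhibition above about 18%, plus a signal ratio from 0.5 to 1.5, limit read from the data, passing the limit was not always enough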
CRFR2-BP ag – CRF-BP/CRF-R2 complex agonism. 350,000 compounds, 0.46% hits. HEK293 CRF-R2/CRF-BP, calcium dye fluorescence (FLIPR); percent of saturating CRF peptide response. activation, % at 13.2 µM;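 active means activation of at least 50%, plus an integration ratio under a set limit after plate pattern correction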;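 further: plate controls were neutral control wells without compound for no effect and CRF at EC100 for full effect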
Numbers without * were called inactive; . = no result given.

SMILES | CRFBP-R2 block | proKLK7 act | DDE Tn6 FP inh | Tn7 DDE FP | CendR NRP1 mod | CRFR2-BP ag
COCc1c(C(=O)OCC(=O)NCCc2ccc(S(N)(=O)=O)cc2)oc2ccccc12 | -1 | 0 | -2 | 5 | 21* | -1
CC(C)(C)NC(=O)C12CC3CC(CC(Cl)(C3)C1)C2 | 8 | -1 | -9 | -7 | 22* | -2
O=C(CCc1ccc(Oc2cc([N+](=O)[O-])cc([N+](=O)[O-])c2)cc1)N1CCCCCC1 | -3 | 0 | 0 | 1 | 26* | 2
CSCCC(NC(=O)c1cccc(C)c1)C(=O)NCc1cccs1 (stereo not drawn) | -6 | 0 | -2 | 0 | 4 | -1
CC(=O)NCc1ccc(C(=O)O)cc1 | 86* | 0 | -9 | -3 | 6 | 0
COc1ccc(S(=O)(=O)Nc2cc(C(C)C)c(O)cc2C)cc1 | -3 | 0 | -7 | 0 | 12 | -1
Cc1ccc(NS(=O)(=O)c2ccc(C(=O)N3CCC3)cc2)cc1 | -13 | 0 | -2 | 8 | -8 | 2
O=C(NN1C(=O)CSC1=S)c1cccnc1 | 77* | 0 | 3 | -1 | -78 | -2
C=CC[C@H]1c2ccccc2[C@H]2N3N=Cc4ccccc4[C@H]3[C@H](CCCC)C(=O)N2N1C(=O)c1ccccc1 | . | 0 | -4 | 0 | . | .
O=[N+]([O-])c1ccc(C=CC=Cc2ccccc2)cc1 | 8 | -1 | -13 | 1 | -55 | -1
C[C@@H](NC(=O)c1[nH]cnc1C(=O)Nc1ccccc1)c1ccccc1 | -1 | 0 | 7 | 2 | 9 | -1
CCCNc1ccc(C(=O)OCC)cc1[N+](=O)[O-] | 61* | 0 | 10 | 3 | 18 | -8
CN1OC[C@@H]2CN(C(=O)c3ccc([N+](=O)[O-])cc3)[C@H](c3ccccc3Br)C[C@@H]21 | . | 0 | 10 | 3 | . | .
C[C@@H]1CN([C@@H](C)CO)C(=O)c2cccc(NS(C)(=O)=O)c2O[C@H]1CN(C)Cc1ccc(C(=O)O)cc1 | -2 | 1 | 2 | 5 | 26* | 0
C=CCOC(=O)C(C#N)c1nc2ccccc2nc1N1CCN(c2ccccc2OC)CC1 (stereo not drawn) | 8 | -1 | 8 | -4 | 4 | -1
CCOC(=O)c1c(=O)n(O)c2ccc(OC)cc2[n+]1[O-] | -14 | 1 | 2 | 0 | 25* | 28
O=C(Nc1ccccc1)Nc1cc(OCC(F)(F)F)cc(OCC(F)(F)F)c1 | 55* | 0 | -20 | -7 | -2 | 23
C=CCN(CC#Cc1ccc(C(F)(F)F)cc1)Cc1ccc(OC)cc1OC | . | 0 | 1 | 4 | . | .
Cc1ccc(CNC(=O)C2CCC(=O)N(C3CC3)C2)cc1 (stereo not drawn) | -22 | -1 | 4 | 0 | 28* | 1
CC(=O)c1cc(-c2ccc3nonc3c2)c(=O)n2c1CCC2 | . | 0 | 1 | 2 | . | .
C[C@H](CCC(=O)N(c1ccccc1)c1ccccc1)CC1CCCCC1 | . | 1 | -3 | -6 | . | .
CCCC(=O)N1CCN(c2nnc(-c3ccccc3)c3ccccc23)CC1 | -1 | 0 | 0 | -1 | -12 | 0
Cc1nc(-n2[nH]c3c(c2=O)CCCC3)[nH]c(=O)c1Cc1ccccc1 | -54 | 0 | -7 | -6 | -177 | 58*
C=C[C@]12CC[C@H](OC(C)=O)CC1=CCC1C2CC[C@@]2(C)C1CCC21OCCO1 (stereo partly drawn) | 0 | 0 | 9 | 0 | 22* | 4
CCc1cccc(C)c1NC(=S)N1CCCCC1c1cccnc1 (stereo not drawn) | 17 | 0 | 7 | -2 | 4 | 54*
O=C(OCc1cn(Cc2cccc(C(F)(F)F)c2)nn1)N1CCOCC1 | . | 0 | 0 | -1 | . | .
